Assay outcomes as filed in PubChem.
Hits are enriched below; roughly 3.9% of the tested compounds scored in any of these assays.
HIF act – HIF pathway transcriptional activation. 0.32% of 300,000 active. AID 1910. U2OS HRE-luciferase reporter, luminescence; normalized: DMSO 0%, desferrioxamine 100%. activation, % at 7.5 µM (by protocol);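 active = mean activation of at least 10% of the iron chelator positive control signal, with at least half of replicates also reaching 10%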
AHR activator – activates the human aryl hydrocarbon receptor; AHR-responsive luciferase reporter cells, luminescence; 2.5% of 320,000 active; P35869; activation, % at 5 µM; AID 2796; in the data active = activation above about 47%
Target sequence (P35869 whole entry, looked up): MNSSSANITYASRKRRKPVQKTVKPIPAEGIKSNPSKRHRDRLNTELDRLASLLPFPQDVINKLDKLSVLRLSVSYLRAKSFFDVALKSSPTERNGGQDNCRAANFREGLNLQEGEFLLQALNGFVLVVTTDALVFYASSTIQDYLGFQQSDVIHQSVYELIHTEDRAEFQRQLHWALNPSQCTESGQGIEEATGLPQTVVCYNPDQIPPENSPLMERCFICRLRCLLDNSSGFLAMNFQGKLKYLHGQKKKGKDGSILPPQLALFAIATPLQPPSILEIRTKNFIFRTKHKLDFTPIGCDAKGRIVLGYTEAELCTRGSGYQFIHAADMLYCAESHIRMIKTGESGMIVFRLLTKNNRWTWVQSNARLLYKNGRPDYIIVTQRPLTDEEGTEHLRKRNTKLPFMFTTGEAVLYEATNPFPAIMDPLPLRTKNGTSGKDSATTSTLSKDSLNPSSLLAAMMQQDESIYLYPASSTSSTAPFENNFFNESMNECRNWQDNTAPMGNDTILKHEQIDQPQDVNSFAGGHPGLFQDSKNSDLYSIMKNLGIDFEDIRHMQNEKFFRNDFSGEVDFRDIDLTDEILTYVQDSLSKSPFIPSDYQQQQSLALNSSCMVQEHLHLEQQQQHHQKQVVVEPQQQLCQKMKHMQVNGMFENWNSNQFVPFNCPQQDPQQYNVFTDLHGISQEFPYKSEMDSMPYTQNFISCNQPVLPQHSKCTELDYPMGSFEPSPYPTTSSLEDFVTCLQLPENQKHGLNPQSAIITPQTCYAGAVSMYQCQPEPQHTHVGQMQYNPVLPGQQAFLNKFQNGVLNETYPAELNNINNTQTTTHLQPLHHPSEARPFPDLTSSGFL
SR-BI uptake up – SR-BI HDL lipid transfer activation; CHO ldlA[mSR-BI] cells, DiI-HDL uptake fluorescence, 3 h; 100 = double the neutral-control signal; 0.096% of 320,000 active; AID 504775; activation, % at 12.5 µM;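 active = mean replicate activation of at least 60% and every replicate at or above 60%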
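system = CHO ldlA[mSR-BI] cells, LDL receptor-null, SR-BI overexpressing | medium = Ham's F12 with 0.5% BSA, HEPES 25 mM, pH 7.4 | probe or stimulus = DiI-HDL 10 µg/mL | compound dosing = single-point compound dose | incubation = compound exposure 3 h, 37 °C | technique = DiI fluorescence, bottom read | read-out = cell-associated DiI fluorescence as measure of HDL uptake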
GAA850 FXN act – activators of GAA850 frataxin (FXN) promoter; HEK293 lucGAA850 FXN promoter luciferase reporter, 24 h; percent of 10 µM SAHA response; activation, % at 6 µM; 0.56% of 360,000 active;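 active = activation above the average of all compounds screened plus 3 SD, cutoff fixed separately per campaign, cut at about 7.5% in these data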
ABCB6 inh MLPCN – human ABCB6 transporter inhibition. K562-ABCB6 porphyrin accumulation, flow cytometry, 1 h; stronger effect = lower value. fluorescence ratio to DMSO, % at 10 µM. 0.19% of 360,000 active. AID 602162;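 active = fluorescence ratio to DMSO below 75%, the collection mean minus 3 SD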;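 also: signal is porphyrin accumulated inside mitochondria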
SR-BI DiI inh – mouse SR-BI HDL lipid transfer inhibition; inhibition, % at 12.5 µM; Q61009; 0.96% of 320,000 active; ldlA[mSR-BI] CHO cells, DiI-HDL uptake fluorescence, 3 h; AID 488896;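 active = mean replicate inhibition of at least 70% and a set share of replicates each scoring 70 or more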
Each line names hits and unclear results; the compound was inactive in the other large screens; ! = a repeat was not active.

CCOc1ccccc1/C=N/NC(=O)c1cc(C(C)C)[nH]n1	SR-BI DiI inh 73
O=S(=O)(Nc1cccc2ncccc12)c1cccs1	none
O=C(c1ccccc1)n1ccc2ccccc21	AHR activator 62
CC(=O)c1ccc(-c2c(C)cc3oc(=O)cc(-c4ccccc4)c3c2C)cc1	none (no result: HIF act, AHR activator)
CC(=O)Oc1ccc(/C=N/NC(=O)c2ccc(N(C)S(=O)(=O)c3ccccc3)cc2)cc1	none (no result: SR-BI uptake up, SR-BI DiI inh)
COc1ccc(N(CC(O)Cn2c3ccccc3c3ccccc32)S(=O)(=O)c2ccccc2)cc1 (centres undefined)	AHR activator 54.7
COc1ccccc1-c1ccc(SCC(=O)NCCc2ccccc2)nn1	AHR activator 58
Cc1ccc(-c2nc3ccccc3[nH]2)s1	AHR activator 55
NC(=S)N/N=C1/CCSc2ccc3ccccc3c21	SR-BI DiI inh 78.7
CCOc1ccc(NCc2cccn2-c2nnc(N3CCC(C(=O)NCCCN4CCCCC4CC)CC3)s2)cc1 (centres undefined)	none
Fc1cccc(Nc2nc3ccccc3n3nnnc23)c1	none
O=C(O)c1ccc(S(=O)(=O)N(Cc2cccs2)CC2CCCO2)cc1 (centres undefined)	none
O=C(O)/C(=C\c1ccc(C(F)(F)F)cc1)c1ccc(S(=O)(=O)N2CCCC2)s1	none (no result: HIF act)
COc1ccc(-c2cc(C(F)(F)F)n3ncc(C(=O)NCC4CCCO4)c3n2)cc1OC (centres undefined)	ABCB6 inh MLPCN 64
COc1cc(NC(=O)c2ccc(Br)o2)ccc1NC(=O)C(C)C	SR-BI DiI inh 71.0
COC(=O)c1cc(C(=O)c2ccc(Cl)cc2Cl)cn1C	none
Cc1ccc(S(=O)(=O)Nc2cc(-c3ccc(Cl)cc3)nn2C)cc1	HIF act 19 (no result: SR-BI uptake up, SR-BI DiI inh)
COc1ccc(NC(=O)c2ccc(CNc3c(NC4CCCCC4)c(=O)c3=O)cc2)cc1OC	SR-BI DiI inh 78!
CCOC(=O)c1c(NC(=O)C2=C(C)NC(=S)NC2c2ccc(C)cc2)sc(C)c1C (centres undefined)	SR-BI DiI inh 72.0
COc1ccc(/C=N/Nc2ncnc3c2[nH]c2ccccc23)c(OC)c1OC	AHR activator 72.2
CCOC(=O)Cc1csc(NC(=O)c2cccc(OC)c2)n1	none
O=C(Nc1ccncc1NC(=O)c1cccc([N+](=O)[O-])c1)c1cccc([N+](=O)[O-])c1	none
Cc1cc(NC(=O)CSc2ccc3nnc(-c4cccs4)n3n2)no1	AHR activator 49
CCc1cc(/C(Cc2ccccn2)=N\Nc2ccccc2)c(O)cc1O	AHR activator 76.8
CCOc1ccc(-c2c(C(=O)N/N=C/c3cccnc3)nnn2-c2nonc2N)cc1	HIF act 25
Cc1ccccc1Oc1cccc(C(=O)/C(C#N)=C/N(C)C)c1	none
COc1cccc(C(=O)Nc2nnc(-c3ccc(OC)cc3OC)s2)c1	none (no result: SR-BI uptake up, SR-BI DiI inh)
COc1ccc(-c2csc(C(C)(NC(C)=O)c3ccccc3)n2)cc1 (centres undefined)	none (no result: HIF act, AHR activator, SR-BI uptake up, SR-BI DiI inh)
O=C(NC1CCC(O)CC1)c1ccc(-c2ccc(Cl)cc2)o1 (centres undefined)	none
COc1ccc(S(=O)(=O)c2ccccc2)cc1NC(=O)c1c(F)cccc1F	none
O=C(COc1ccc(Br)cc1)NC(=S)Nc1ccccc1N1CCOCC1	none
CCCOc1ccc(NC(=O)C2CC(=O)N/C(=N/N=C(C)/C=C/c3ccc(N(C)C)cc3)S2)cc1 (centres undefined)	SR-BI DiI inh 82
Cn1c(SCC(=O)NCC2CCCO2)nc2c([nH]c3ccccc32)c1=O (centres undefined)	none
O=C(NC1CC1)C1=C[C@@H](C2CC2)C[C@@H](OCCCCO)O1	none
Brc1ccccc1-n1nnc(-c2cnc3ccccc3c2)n1	AHR activator 54
Cc1ccccc1OCc1nnc(SCC(=O)O)n1Cc1ccccc1	none
O=C(Nc1ccccc1)C(=O)Nc1cccnc1	none
Nc1nc2ccc(Cl)cc2[nH]1	none (no result: HIF act, AHR activator)
Cc1cc(C)c2cc(CN(CCN3CCCC3)C(=O)Nc3ccc(F)cc3)c(=O)[nH]c2c1	none
Cc1ccc2oc3c(SCc4nc5ccccc5[nH]4)nc(C)nc3c2c1	none (no result: HIF act)
Cc1ccc(NC(=O)C2Oc3ccccc3OC2C)cc1 (centres undefined)	AHR activator 50.7
COc1cc2c(cc1NC(=O)C(c1ccccc1)c1ccccc1)CCCC2	none
CCc1c(C)nc2cc(-c3cccc(Br)c3)[nH]n2c1=O	AHR activator 70
CN1c2ccsc2/C(=N/Nc2ccc(F)cc2)CS1(=O)=O	AHR activator 65.2
CCCCCC(=O)Nc1nc(C)c(-c2csc(Nc3cc(Cl)ccc3OC)n2)s1	AHR activator 50, SR-BI DiI inh 79
CCN(CC)c1ccc(NC(=O)/C=C/c2cc(Br)ccc2OC)cc1	AHR activator 55, SR-BI DiI inh 80
CCC(=O)Nc1ccc(-c2ccc(NC(=O)CC)c(OC)c2)cc1OC	SR-BI DiI inh 83
CCOc1ccc(CCNC(=O)C2CCN(S(=O)(=O)N3CCOCC3)CC2)cc1OCC	none (no result: SR-BI uptake up, SR-BI DiI inh)
COc1cccc(NC(=O)c2cc(C(=O)Nc3cccc(OC)c3)n(C)n2)c1	SR-BI DiI inh 78
O=C(CCCn1c(=O)c2cccn2c2cccnc21)NCCc1ccc(Cl)cc1	SR-BI DiI inh 79
COc1ccc(-c2nn(C)c(=O)c3ccccc23)cc1NC(=O)COc1ccc(C)cc1	SR-BI DiI inh 92
C/C(=N\NC(=O)c1c(C)nc2ccccn12)c1ccc(O)cc1O	HIF act 13
COc1ccc(Cl)cc1NC(=S)Nc1cccc(C)c1	none
COc1cc2c(cc1OC)C(=Cc1ccc(N(C)C)cc1)C=C2	SR-BI DiI inh 76 (no result: HIF act, AHR activator)
O=C(Cn1c2c(sc1=O)C1c3ccccc3OCC1CS2)Nc1ccc(Cl)c(Cl)c1 (centres undefined)	none
Clc1ccc(-n2ncc3c(NCc4cccnc4)ncnc32)cc1Cl	none
O=C(Nc1cccc(F)c1)C1CCCN(c2cnccn2)C1 (centres undefined)	AHR activator 51.5
[O-]/C(=C(\C(=S)Nc1ccccc1F)[n+]1ccccc1)c1ccc(-c2ccccc2)cc1	AHR activator 60.5
CC1=NN(C(N)=S)C(=O)C1N=Nc1ccc(Cl)cc1 (centres undefined)	none (no result: AHR activator)
CCN=C(NCC)SC1CC(=O)N(c2ccc(F)cc2)C1=O (centres undefined)	none
Cc1ccc(C(=O)Nc2ccc3cn[nH]c3c2)cc1S(=O)(=O)N1CCCCC1	AHR activator 55.0
O=C(N1CCCCCC1)N1CCN(C(=O)N2CCCCC2)CC1	none
N#Cc1nc(-c2ccc(OCc3ccc(Cl)cc3)cc2)oc1N1CCOCC1	SR-BI DiI inh 75 (no result: HIF act)
